Results: ChEMBL document CHEMBL1123888, “Aldosterone antagonists. 2. Synthesis and biological activities of 11,12-dehydropregnane derivatives” (J Med Chem, 1987)
Activity calls are given as the source filed them. No cut-off for these calls is given here.

Key:
[1] = species on record: Rattus norvegicus; experiment: Displacement of [3H]promegestone from progestin receptor of rat uterine cytosol at 0 degree Centigrade
Outline: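 Uteri from estradiol-primed rats supplied the cytosol. It was incubated with various competitor concentrations and about 1 nM [3H]promegestone for 16-20 h at 0 °C. Bound and free steroid were separated by DCC. RBA (progesterone = 100%) = 100 × ratio of the 50%-inhibition concentrations of standard and competitor.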

[2] = target: T1, Mineralocorticoid receptor (Rattus norvegicus) (UniProt P22199); experiment: Antagonist activity against Mineralocorticoid receptor after subcutaneous administration in Male Sprague Dawley rats; (+) =positive; type: functional, organism-based; settings: filed as antagonist
T1 sequence (whole entry): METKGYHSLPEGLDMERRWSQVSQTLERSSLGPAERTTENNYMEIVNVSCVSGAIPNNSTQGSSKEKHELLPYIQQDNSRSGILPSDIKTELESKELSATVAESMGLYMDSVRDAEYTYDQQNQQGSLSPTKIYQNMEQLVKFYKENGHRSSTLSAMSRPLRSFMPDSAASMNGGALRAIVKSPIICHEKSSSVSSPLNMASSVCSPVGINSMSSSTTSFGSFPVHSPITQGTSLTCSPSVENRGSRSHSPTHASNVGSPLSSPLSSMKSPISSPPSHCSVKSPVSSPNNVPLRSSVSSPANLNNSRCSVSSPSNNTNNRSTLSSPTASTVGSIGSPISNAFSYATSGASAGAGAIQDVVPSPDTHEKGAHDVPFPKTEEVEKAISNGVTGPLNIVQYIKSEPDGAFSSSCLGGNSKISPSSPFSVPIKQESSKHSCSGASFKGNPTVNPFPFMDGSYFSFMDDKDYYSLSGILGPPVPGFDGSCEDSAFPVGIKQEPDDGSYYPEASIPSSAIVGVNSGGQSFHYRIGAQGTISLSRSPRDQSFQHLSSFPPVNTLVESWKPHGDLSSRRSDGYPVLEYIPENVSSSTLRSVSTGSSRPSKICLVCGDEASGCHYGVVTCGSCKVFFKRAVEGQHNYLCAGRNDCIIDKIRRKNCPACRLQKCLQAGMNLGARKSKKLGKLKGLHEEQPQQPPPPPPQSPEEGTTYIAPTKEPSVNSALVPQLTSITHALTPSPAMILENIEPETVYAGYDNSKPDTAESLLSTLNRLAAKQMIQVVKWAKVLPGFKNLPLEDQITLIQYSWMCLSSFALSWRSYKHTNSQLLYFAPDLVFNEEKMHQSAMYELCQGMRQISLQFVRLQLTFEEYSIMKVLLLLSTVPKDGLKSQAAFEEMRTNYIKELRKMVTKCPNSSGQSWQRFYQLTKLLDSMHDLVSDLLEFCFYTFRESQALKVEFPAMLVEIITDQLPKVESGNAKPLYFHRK
Outline: (§1)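 Male rats were bilaterally adrenalectomized (bioassay modified from Kagawa). Ald (1 µg/kg) was given sc, immediately followed by test compound in sesame oil sc or orally. Urine was collected from 2 to 6 h after steroid. Potency came from the urinary Na/K ratio of sample versus control, with 95% confidence limits.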

[3] = target: T1, Mineralocorticoid receptor (Rattus norvegicus); experiment: Relative binding affinity against mineralocorticoid receptor determined in rat renal cytosol using [3]Ald as ligand
Outline: (§2)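 Renal cytosol came from male Sprague-Dawley rats (4-8 weeks) adrenalectomized bilaterally 1 or 2 days earlier. It was incubated with various competitor concentrations and about 1 nM [3H]Ald for 42-48 h at 0 °C or 100-120 min at 25 °C. Bound and free steroid were separated by DCC.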

[4] = target: T1, Mineralocorticoid receptor (Rattus norvegicus); experiment: Antagonist activity against Mineralocorticoid receptor was determined after subcutaneous administration in Male Sprague Dawley rats; type: functional, organism-based; outline: as §1
[5] = target: T1, Mineralocorticoid receptor (Rattus norvegicus); experiment: Relative binding affinity to the rat mineralocorticoid receptor determined in rat renal cytosol using [3]Ald as ligand; outline: as §2
[6] = target: T1, Mineralocorticoid receptor (Rattus norvegicus); experiment: Antagonist activity against Mineralocorticoid receptor after oral administration in Male Sprague Dawley rats; (+) =positive; type: functional, organism-based; settings: filed as antagonist; outline: as §1
[7] = target: T2, Androgen receptor (Rattus norvegicus) (UniProt P15207); experiment: In vivo relative androgenic activity in Male Sprague-Dawley rats; type: functional, organism-based
T2 sequence (whole entry): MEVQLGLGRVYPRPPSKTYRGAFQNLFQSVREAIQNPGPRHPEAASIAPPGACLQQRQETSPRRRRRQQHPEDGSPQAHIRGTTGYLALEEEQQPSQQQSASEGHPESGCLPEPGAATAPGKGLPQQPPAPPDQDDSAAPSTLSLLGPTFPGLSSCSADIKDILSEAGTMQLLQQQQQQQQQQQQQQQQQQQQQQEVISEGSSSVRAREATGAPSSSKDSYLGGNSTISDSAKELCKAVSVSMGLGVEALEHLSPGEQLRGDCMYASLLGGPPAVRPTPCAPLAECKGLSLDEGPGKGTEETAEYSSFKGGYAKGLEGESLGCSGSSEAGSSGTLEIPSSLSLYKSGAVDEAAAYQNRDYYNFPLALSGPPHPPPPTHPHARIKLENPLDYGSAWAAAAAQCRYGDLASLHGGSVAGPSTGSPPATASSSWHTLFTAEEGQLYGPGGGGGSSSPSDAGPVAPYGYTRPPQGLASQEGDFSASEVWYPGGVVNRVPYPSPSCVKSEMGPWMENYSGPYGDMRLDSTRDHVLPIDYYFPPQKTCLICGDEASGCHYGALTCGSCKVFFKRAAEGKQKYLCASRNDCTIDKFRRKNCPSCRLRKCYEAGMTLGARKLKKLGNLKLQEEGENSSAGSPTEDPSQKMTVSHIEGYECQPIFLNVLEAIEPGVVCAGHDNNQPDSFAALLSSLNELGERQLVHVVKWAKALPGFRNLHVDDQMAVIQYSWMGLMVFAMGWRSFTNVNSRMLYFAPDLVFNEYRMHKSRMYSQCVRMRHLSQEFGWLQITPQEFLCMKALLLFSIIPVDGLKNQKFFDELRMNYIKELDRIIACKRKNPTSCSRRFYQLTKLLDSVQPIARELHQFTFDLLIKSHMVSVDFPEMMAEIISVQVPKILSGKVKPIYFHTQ

[8] = target: T2, Androgen receptor (Rattus norvegicus); experiment: Relative binding affinity against Androgen receptor in Male Sprague-Dawley rats
Outline: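 Rat ventral prostate cytosol from 4-8-week-old rats castrated 1 day earlier. Incubated with various competitor concentrations and about 1 nM [3H]DHT or [3H]methyltrienolone for 16-20 h at 0 °C. Bound and free steroid separated by dextran-coated charcoal.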

[9] = target: T1, Mineralocorticoid receptor (Rattus norvegicus); experiment: Agonist activity against Mineralocorticoid receptor was determined after subcutaneous administration in Male Sprague Dawley rats; (+) =positive; type: functional, organism-based; settings: filed as agonist
[10] = target: T1, Mineralocorticoid receptor (Rattus norvegicus); experiment: Antagonist activity against Mineralocorticoid receptor after oral administration in Male Sprague Dawley rats; (-) = negative; type: functional, organism-based; outline: as §1
[11] = target: T1, Mineralocorticoid receptor (Rattus norvegicus); experiment: Displacement of [3]Aldosterone from mineralocorticoid receptor of rat renal cytosol at 0 degree Centigrade; outline: as §2
[12] = target: T1, Mineralocorticoid receptor (Rattus norvegicus); experiment: Antagonist activity against Mineralocorticoid receptor after po administration in Male Sprague Dawley rats; (-) = negative; type: functional, organism-based; outline: as §1
[13] = target: T3, Progesterone receptor (Rattus norvegicus) (UniProt Q63449); experiment: Relative binding affinity against progesterone receptor determined in rat […] cytosol using [3H]DHT as ligand
T3 sequence (whole entry): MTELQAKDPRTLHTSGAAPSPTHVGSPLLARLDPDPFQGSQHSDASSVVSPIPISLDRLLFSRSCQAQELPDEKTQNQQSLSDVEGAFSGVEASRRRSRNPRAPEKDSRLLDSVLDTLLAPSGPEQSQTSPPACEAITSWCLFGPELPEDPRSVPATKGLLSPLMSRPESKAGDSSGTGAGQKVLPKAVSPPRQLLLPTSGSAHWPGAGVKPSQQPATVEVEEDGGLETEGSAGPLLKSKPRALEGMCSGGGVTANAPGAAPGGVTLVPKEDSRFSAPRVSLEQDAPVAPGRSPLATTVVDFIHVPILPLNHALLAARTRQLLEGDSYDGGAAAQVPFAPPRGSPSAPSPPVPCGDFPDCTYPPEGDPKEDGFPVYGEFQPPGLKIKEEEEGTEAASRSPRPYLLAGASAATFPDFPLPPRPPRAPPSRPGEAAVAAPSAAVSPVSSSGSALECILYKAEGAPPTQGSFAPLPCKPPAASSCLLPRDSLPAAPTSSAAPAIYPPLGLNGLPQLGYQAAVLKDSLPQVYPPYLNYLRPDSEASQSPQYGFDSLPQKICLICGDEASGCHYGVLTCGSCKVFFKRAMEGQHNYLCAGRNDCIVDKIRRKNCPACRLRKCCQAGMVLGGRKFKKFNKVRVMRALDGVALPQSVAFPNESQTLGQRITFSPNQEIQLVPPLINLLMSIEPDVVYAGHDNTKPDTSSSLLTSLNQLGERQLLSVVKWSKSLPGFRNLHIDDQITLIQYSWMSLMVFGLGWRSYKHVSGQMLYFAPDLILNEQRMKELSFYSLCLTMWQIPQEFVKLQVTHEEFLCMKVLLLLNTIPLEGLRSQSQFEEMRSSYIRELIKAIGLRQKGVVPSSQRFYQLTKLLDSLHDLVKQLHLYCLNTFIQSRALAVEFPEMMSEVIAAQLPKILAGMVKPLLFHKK

[14] = target: T1, Mineralocorticoid receptor (Rattus norvegicus); experiment: Relative anti-mineralocorticoid potency compared to Spironolactone after oral administration; type: functional, organism-based; outline: as §1

Row | Structure (SMILES) | Activity [2] | RBA [3] [%] | Activity [4] | RBA [5] [%] | RBA [13] [%] | further results
1 | CC(=O)S[C@@H]1CC2=CC(=O)CC[C@]2(C)[C@H]2CC[C@@]3(C)[C@@H](CC[C@@]34CCC(=O)O4)[C@H]12 | Antagonist | 3.2 | inactive | 15 |  | RBA [1]: 2.6%; Activity [6]: Antagonist
2 | CC12CCC(=O)C=C1CCC1C2C=CC2(C)C(O)CCC12 (centres undefined) |  |  |  |  |  | Relative activity [7]: 0.7; relative binding affinity (RBA) [8]: 120
3 | C[C@]12CC[C@H]3[C@@H](CCC4CC(=O)CC[C@@H]43)[C@@H]1CC[C@@H]2O (some centres undefined) |  |  |  |  |  | Relative activity [7]: 0.1; relative binding affinity (RBA) [8]: 59
4 | CC12C=CC(=O)C=C1C[C@@H](SC(=O)c1ccccc1)C1C2C=CC2(C)C1CC[C@@]21CCC(=O)O1 (some centres undefined) |  | 3.7 | inactive | 37 |  | Activity [9]: Agonist
5 | CC12C=CC(=O)C=C1CCC1C2C=CC2(C)C1CC[C@@]21CCC(=O)O1 (some centres undefined) |  | 120 | inactive | 71 |  | RBA [1]: 7.5%; Activity [9]: Agonist
6 | CC12C=CC(=O)C=C1CCC1C2C=CC2(C)C1C1CC1[C@@]21CCC(=O)O1 (some centres undefined) |  | 220 |  | 440 |  | 
7 | C[C@]12CCC(=O)C=C1C=C[C@@H]1[C@@H]2CC[C@@]2(C)[C@H]1CC[C@@]21CCC(=O)O1 | Antagonist | 1.7 |  | 2.9 |  | Activity [10]: inactive
8 | CC12CCC(=O)C=C1CCC1C2C=CC2(C)C1C1CC1[C@@]21CCC(=O)O1 (some centres undefined) |  |  |  | 650 |  | RBA [11]: 310%
9 | CC12C=CC(=O)C=C1[C@H]1C[C@H]1C1C2C=CC2(C)C1CC[C@@]21CCC(=O)O1 (some centres undefined) | Antagonist | 32 |  | 48 | 1.9 | Activity [12]: inactive; Activity [10]: inactive; Relative potency [14]: 1.31
10 | CC(=O)S[C@@H]1CC2=CC(=O)C=CC2(C)C2C=CC3(C)C(CC[C@@]34CCC(=O)O4)C21 (some centres undefined) | Antagonist | 23 | inactive | 71 | 3.9 | Relative potency [14]: 0.77; Activity [6]: Antagonist
11 | CC(=O)S[C@@H]1CC2=CC(=O)CCC2(C)C2C=CC3(C)C(C4CC4[C@@]34CCC(=O)O4)C21 (some centres undefined) |  | 370 | inactive | > 1000 | 89 | 
12 | CC12CCC(=O)C=C1C1CC1C1C2C=CC2(C)C1C1CC1[C@@]21CCC(=O)O1 (some centres undefined) |  |  | inactive | 760 |  | RBA [1]: 540%; RBA [11]: 300%
13 | CC12C=CC3C(CCC4CC(=O)CCC43C)C1CCC2O (centres undefined) |  |  |  |  |  | Relative activity [7]: 1; relative binding affinity (RBA) [8]: 81
14 | CC(C)(C)C(=O)S[C@@H]1CC2=CC(=O)CCC2(C)C2C=CC3(C)C(CC[C@@]34CCC(=O)O4)C21 (some centres undefined) | Antagonist |  |  | 42 | 38 | RBA [11]: 46%
15 | CC12CCC(=O)C=C1C=CC1C2C=CC2(C)C1C1CC1[C@@]21CCC(=O)O1 (some centres undefined) |  |  | inactive | 320 | 210 | RBA [11]: 290%
16 | CC(C)(C)C(=O)S[C@@H]1CC2=CC(=O)C=CC2(C)C2C=CC3(C)C(CC[C@@]34CCC(=O)O4)C21 (some centres undefined) | Antagonist | 1000 |  | 530 | 18 | Activity [12]: inactive; Activity [6]: Antagonist
17 | CC12CCC(=O)C=C1C[C@@H](SC(=O)c1ccccc1)C1C2C=CC2(C)C1CC[C@@]21CCC(=O)O1 (some centres undefined) |  |  | inactive | 18 |  | RBA [1]: 25%; RBA [11]: 11%
